Series [1] in a line: Cytotoxicity against human HepG2 cells assessed as cell viability at 10 ug/ml after 72 hrs by MTT assay (reference value: 100%). The format is cell-based. The conditions noted are these: read-out: Activity. The procedure, abridged:
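Cells were grown in DMEM with 10% heat-inactivated FBS and penicillin-streptomycin, seeded at 2×10^3/well (HepG2, HaCat) or 1×10^3/well (Vero), then left 24 h. Compound was applied at 10 µg/mL final (2% DMSO) for 72 h at 37 °C, 5% CO2. MTT 1 mg/mL was added for 3 h, formazan dissolved in DMSO, and A595 read. Viability is expressed relative to 2% DMSO wells; mean ± SEM, triplicates, three independent experiments.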

A short description of series [2]: Selectivity index, ratio of cytotoxic concentration for human HaCaT cells by neutral red uptake assay to MIC for Mycobacterium tuberculosis H37Rv ATCC 27294. Format: toxicity. The conditions noted are these: read-out: Selectivity Index.
The nature of series [3]: Stability of the compound in PBS containing 10% DMSO at 25 degC measured after 6 hrs by HPLC analysis. Particulars: buffer. The format is physicochemical.
Series [4] can be described thus: Stability of the compound in PBS containing 10% DMSO at 25 degC measured after 9 hrs by HPLC analysis. Format: physicochemical. Particulars: buffer.
Series [5] in a line: Stability of the compound in PBS containing 10% DMSO at 37 degC measured after 3 hrs by HPLC analysis. The format is physicochemical. The conditions noted are these: read-out: Stability.
Series [6] is filed under the species Danio rerio. Description: Cardiotoxicity in Zebrafish AB embryos assessed as heart beat rate at 20 uM measured at 2 days post fertilization by stereomicroscopic method (reference value: 128.7 to 146.3 bpm). Format: organism-based. Particulars: in vivo, 48 h.
The species named for series [7] is Danio rerio. Description: Cardiotoxicity in Zebrafish AB embryos assessed as heart beat rate at 3 uM measured at 5 days post fertilization by stereomicroscopic method (reference value: 148.1 to 158.2 bpm). The format is organism-based. The conditions noted are these: in vivo, 120 h.
Series [8] is filed under the species Danio rerio. The series can be described thus: Cardiotoxicity in Zebrafish AB embryos assessed as heart beat rate at 20 uM measured at 5 days post fertilization by stereomicroscopic method (reference value: 148.1 to 158.2 bpm). Format: organism-based. The conditions noted are these: in vivo, 120 h.
The species named for series [9] is Danio rerio. Description: Toxicity in Zebrafish AB embryos assessed as morphological alteration by measuring effect on surface area of eyes at 3 to 20 uM measured at 2 to 5 days post fertilization by stereomicroscopic method. The conditions noted are these: in vivo. Format: organism-based. The procedure, abridged: (§1)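 AB embryos are treated from 2 hpf to 5 dpf at 3.0, 15.0 and 20.0 µM in fish water with 1% DMSO, at 28 °C. Controls are fish water and 1% DMSO. Larvae are photographed under a stereomicroscope (3×) at 2 and 5 dpf, n = 30. Body length (µm), ocular distance (µm) and eye surface area (µm²) are measured from the images.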

Series [10] is filed under the species Danio rerio. Description: Toxicity in Zebrafish AB embryos assessed as effect on larval survival rate at 3 to 20 uM. Particulars: in vivo. Format: organism-based. Summed up:
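Wild-type AB zebrafish embryos are exposed from 2 hpf to 5 dpf at 3.0, 15.0 and 20.0 µM in fish water with 1% DMSO, at 28 °C on a 14/10 h light-dark cycle. Controls are fish water alone and 1% DMSO. Survival and hatching are checked daily under a stereomicroscope.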

The species named for series [11] is Danio rerio. The series can be described thus: Toxicity in Zebrafish AB embryos assessed as morphological alteration by measuring effect on body length of larvae at 20 uM measured at 2 to 5 days post fertilization by stereomicroscopic method. The format is organism-based. The conditions noted are these: in vivo. The procedure, abridged:
as §1

For the compound `O=C(CSc1nc2ccccc2c(=O)[nH]1)NC1CCCCC1`, in series [1], the viability at 72 h, 10 ug/ml turned out to be 86%. The selectivity ratio in [2] was ≤ 32. Besides, the Stability in [3] was 100%; in series [4] it was 118%. The remaining at 3 h in series [5] was determined as 109%. Besides, the Activity in the series filed under Danio rerio [6] was 155.7 bpm; in the series listed under Danio rerio [7] it was 162.8 bpm; in the series listed under Danio rerio [8], 158.4 bpm; in the series listed under Danio rerio [9] it was “Non-Toxic”; in the series filed under Danio rerio [10], “Non-Toxic”.
As to `CC1CCC(NC(=O)CSc2nc3ccccc3c(=O)[nH]2)CC1` (stereo unspecified), the viability at 72 h, 10 ug/ml in series [1] was 89%. Moreover, in series [2], the selectivity ratio was ≤ 32. Moreover, the values for the Stability in series [3] and in series [4] were 97% and 99%, respectively. The remaining at 3 h in [5] turned out to be 80%. Besides, the Activity in the series listed under Danio rerio [6] is 146.4 bpm; in the series filed under Danio rerio [7] it was 147.7 bpm; in the series listed under Danio rerio [8], 152.2 bpm; in the series filed under Danio rerio [9], “Non-Toxic”; in the series listed under Danio rerio [10], “Non-Toxic”.
`CC1CCCCC1NC(=O)CSc1nc2ccccc2c(=O)[nH]1` (stereo unspecified): in [1], the viability at 72 h, 10 ug/ml stood at 94%. Moreover, the selectivity ratio in series [2] is ≤ 32. For the same compound, the values for the Stability in [3] and in series [4] were 122% and 127%, respectively. For the same compound, in series [5], the remaining at 3 h is 92%. Further, the Activity in the series listed under Danio rerio [6] is on record as 153.9 bpm; in the series listed under Danio rerio [7] it was 162.6 bpm; in the series listed under Danio rerio [8], 160.6 bpm; in the series filed under Danio rerio [9] it was “Non-Toxic”; in the series listed under Danio rerio [10] it was “Non-Toxic”.
For `C[C@H]1CC[C@H](NC(=O)CSc2nc3ccccc3c(=O)[nH]2)CC1`, the Activity entry is “Toxic” in the series filed under Danio rerio [11]; 150.2 bpm in the series filed under Danio rerio [6]; 149.2 bpm in the series listed under Danio rerio [7]; 153.8 bpm in the series filed under Danio rerio [8]; “Non-Toxic” in the series filed under Danio rerio [9]; “Non-Toxic” in the series listed under Danio rerio [10]. For the same compound, the viability at 72 h, 10 ug/ml in series [1] is 83%. In addition, the selectivity ratio in series [2] was ≤ 32. The results for the Stability in series [3] and in series [4] were 67% and 64%, respectively. Moreover, in [5], the remaining at 3 h came out at 83%.
For the compound `O=C(CSc1nc2ccccc2c(=O)[nH]1)NC1CCCCCC1`, the viability at 72 h, 10 ug/ml in [1] turned out to be 99%. Moreover, the selectivity ratio in [2] was ≤ 32. Also, the results for the Stability in [3] and in series [4] were 90% and 91%, respectively. Further, in series [5], the remaining at 3 h was found to be 81%. Also, the Activity in the series filed under Danio rerio [6] is reported as 148.4 bpm; in the series filed under Danio rerio [7], 160.1 bpm; in the series filed under Danio rerio [8], 153.8 bpm; in the series listed under Danio rerio [9], “Non-Toxic”; in the series filed under Danio rerio [10] it was “Non-Toxic”.
Turning to `CC1CCCC(NC(=O)CSc2nc3ccccc3c(=O)[nH]2)C1` (stereo unspecified), the viability at 72 h, 10 ug/ml in series [1] came out at 89%. The selectivity ratio in series [2] was ≤ 32. For the same compound, the results for the Stability in series [3] and in series [4] were 102% and 100%, respectively. In addition, in series [5], the remaining at 3 h is 96%. For the same compound, the Activity is recorded as 152.2 bpm in the series filed under Danio rerio [6]; 157.2 bpm in the series filed under Danio rerio [7]; 160.9 bpm in the series listed under Danio rerio [8]; “Non-Toxic” in the series filed under Danio rerio [9]; “Non-Toxic” in the series filed under Danio rerio [10].
Consider `O=C(CSc1nc2ccccc2c(=O)[nH]1)NCC1CCCCC1`, for which the viability at 72 h, 10 ug/ml in series [1] was 79%. In series [2], the selectivity ratio is ≤ 32. Also, the values for the Stability in series [3] and in series [4] were 115% and 116%, respectively. The remaining at 3 h in series [5] stood at 106%. The Activity in the series filed under Danio rerio [6] is 152.6 bpm; in the series listed under Danio rerio [7], 157.8 bpm; in the series filed under Danio rerio [8], 152.5 bpm; in the series listed under Danio rerio [9], “Non-Toxic”; in the series listed under Danio rerio [10] it was “Non-Toxic”.

For the origin of these results see ChEMBL document CHEMBL4152290, “1H-Benzo[d]imidazoles and 3,4-dihydroquinazolin-4-ones: Design, synthesis and antitubercular activity” (Eur J Med Chem, 2018).
